# Screening results: PubChem BioAssay, several laboratories
# An excerpt weighted towards active compounds, which were near 2.1% of everything screened.
# Mot1-301 SUMO: blocks SUMOylation pathway, rescuing yeast Mot1-301 growth. S. cerevisiae Mot1-301 growth rescue, ATP luminescence, 38.5C; percent above DMSO median, 100 means doubled. growth rescue, % at 18.8 µM. 320,000 compounds, 1% hits. AID 2716;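 active = every valid replicate shows activation above 250% relative to neutral control wells; inactive = the rest, any valid replicate at or below 250%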;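 note: OY570 slx delta 5 strain wells were the positive control but not used for scaling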
# ARFGAP1 inh: inhibits rat ARF GTPase activating protein 1; Arfgap1-stimulated ARF1 GTP hydrolysis, GDP FP detection; inhibition, % at 16.5 µM; 360,000 compounds, 0.26% hits;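 active = inhibition above a per-plate limit, mean inhibition of low control wells plus 3 SD, cut at about 25% in these data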;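 note: 0% = DMSO wells with enzyme and 100% = wells lacking Arfgap1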
#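 Material: rat Arfgap1 catalytic domain, aa 1-136; also added: human ARF1(Δ1-17)-GTP substrate; compound dosing: one concentration, 16.5 µM, DMSO 1.26%; incubation: GTP hydrolysis reaction 2 h at 25 °C; measured by: Tracer-displacement fluorescence polarization with EDTA stop, 620/688 nm; evaluation: % inhibition from polarization; repeats: one replicate per compound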
# C2C12 statin: suppression of simvastatin myotoxicity; rescue of ATP level, % at 7.49 µM; AID 602340; 330,000 compounds, 0.78% hits; C2C12 myotubes + simvastatin, ATP luminescence, 48 h; scaled: DMSO 0, geranylgeraniol control 100;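 active = mean ATP rescue above about 67%, or every replicate alone reaching that limit, limit read from the data, passing the limit was not always enough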;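 note: myotubes were challenged with 10 µM simvastatin during compound exposure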
# ASAP1 inh: ASAP1 ArfGAP inhibition | Q9ULH1 | ASAP1-stimulated ARF1 GTP hydrolysis, GDP FP detection | inhibition, % at 16.5 µM | 360,000 compounds, 0.19% hits; in the data active = inhibition above about 25%;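 note: 0% = vehicle with enzyme and substrate and 100% = no enzyme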
# APOBEC3G inh: APOBEC3G (human) deaminase inhibition; recombinant A3G, ssDNA deamination FAM/TAMRA fluorescence; inhibition, % at 20 µM; 330,000 compounds, 0.28% hits; AID 493012;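 active = inhibition of at least 40% at 20 µM, with no more than 30% in the related APOBEC3A deaminase screen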;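 note: plate controls were DMSO wells with A3G for no effect and wells lacking A3G enzyme for full effect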
# Target sequence (Q9HC16 whole entry, looked up): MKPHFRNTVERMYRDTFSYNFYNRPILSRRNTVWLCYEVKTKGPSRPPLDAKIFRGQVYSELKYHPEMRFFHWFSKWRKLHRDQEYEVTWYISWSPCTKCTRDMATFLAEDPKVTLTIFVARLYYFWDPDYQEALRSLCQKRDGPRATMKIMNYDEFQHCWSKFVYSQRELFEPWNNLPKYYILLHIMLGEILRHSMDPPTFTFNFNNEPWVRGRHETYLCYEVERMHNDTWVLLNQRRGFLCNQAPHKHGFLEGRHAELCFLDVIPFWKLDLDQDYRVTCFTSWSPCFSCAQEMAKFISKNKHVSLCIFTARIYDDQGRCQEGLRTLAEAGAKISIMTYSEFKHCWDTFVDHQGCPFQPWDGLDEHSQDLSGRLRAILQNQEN
# A3A deaminase: inhibitors of human APOBEC3A DNA deaminase. recombinant A3A, FAM/TAMRA ssDNA deamination fluorescence. AID 493011. 330,000 compounds, 0.41% hits. inhibition, % at 20 µM;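 active = at least 40% inhibition at 20 µM here, with at most 30% in a related deaminase screen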;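 note: plate controls were A3A with DMSO for no effect and wells lacking A3A enzyme for full effect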
# Target sequence (P31941 whole entry, looked up): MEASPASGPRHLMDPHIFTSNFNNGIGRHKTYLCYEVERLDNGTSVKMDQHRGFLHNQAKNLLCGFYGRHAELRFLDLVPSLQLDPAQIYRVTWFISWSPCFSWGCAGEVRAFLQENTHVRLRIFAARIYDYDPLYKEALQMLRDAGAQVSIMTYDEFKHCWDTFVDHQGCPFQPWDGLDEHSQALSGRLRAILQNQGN
# ASAP1 inh confirm: ASAP1 inhibition confirmed; inhibition, % at 16.5 µM; shares compounds with ASAP1 inh; AID 624431; 620 compounds, 37% hits; ASAP1-stimulated Arf1 GTPase, GDP fluorescence polarization;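 active = mean inhibition over triplicates exceeds the hit threshold derived for the earlier primary screening run, cut at about 25% in these data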
# ARFGAP1 confirm: rat ARFGAP1 inhibition, confirmed | shares compounds with ARFGAP1 inh | ARFGAP1-stimulated ARF1 GTP hydrolysis, GDP tracer FP | inhibition, % at 16.5 µM | 890 compounds, 30% hits | AID 651608;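 active = average inhibition over triplicates above the hit cutoff set in the earlier primary screen, cut at about 25% in these data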;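 note: 0% = Arfgap1 plus ARF1-GTP with DMSO and 100% = wells lacking Arfgap1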
# * marks the source's active call; other numbers are inactive results; · = no result given.
SMILES,Mot1-301 SUMO,ARFGAP1 inh,C2C12 statin,ASAP1 inh,APOBEC3G inh,A3A deaminase,ASAP1 inh confirm,ARFGAP1 confirm
COc1ccccc1CNC(=O)C[C@H]1C[C@H]2c3cc(NC(=O)c4cccnc4)ccc3O[C@H]2[C@@H](CO)O1,·,·,-3,·,·,·,·,·
Clc1ccc(Cn2cc(/C=N/n3cnnc3)c3ccccc32)c(Cl)c1,68,60*,·,44*,-6,-2,51*,77*
CC(=O)NCCc1ccc(S(=O)(=O)Nc2ccc(NC(=O)c3ccc(F)cc3)cc2)cc1,-8,29*,-8,1,-1,3,·,3
C=CCNc1nc(NCCCN2CCCC2=O)c2sc(-c3ccccc3)cc2n1,·,60*,-84,38*,·,·,14,20
Cc1ccccc1/C=N/Nc1ccnc2cc(Cl)ccc12,-60,92*,·,50*,·,·,94*,149*
CC#CCN(Cc1ccco1)C(=O)C1CCC(=O)N(CCc2cccc(F)c2)C1 (centres undefined),·,28*,-21,-2,·,·,·,-3
CCOC(=O)C1Cc2ccccc2C(=O)O1 (centres undefined),11,5,1,-13,1,4,·,·
CC(=O)Nc1ccc(NC(=O)c2cc(=O)c3cc(C)c(C)cc3o2)cc1,-2,29*,-7,10,-9,-1,·,17
O=C(CSc1ccccc1)Nc1ccc(-c2nc3ccccc3[nH]2)cc1,-13,45*,·,57*,-5,-5,57*,59*
CO[C@@H]1CN(C)C(=O)c2ccc(NC(=O)c3ccccc3F)cc2OC[C@H](C)N(C(=O)c2ccccc2F)C[C@@H]1C,·,·,2,·,·,·,·,·
COc1ccc(-c2nn(C)c3sc(C(=O)NCCN(C)C)cc23)cc1OC,-11,33*,11,26*,-5,7,54*,54*
C[C@@H]1CN([C@@H](C)CO)C(=O)c2cc(C3=CCCCC3)cnc2O[C@@H]1CN(C)C(=O)c1ccc2c(c1)OCO2,·,·,6,·,·,·,·,·
Oc1ccc(C=NNc2nc3ccccc3s2)c(O)c1,·,30*,117*,-3,·,·,·,11
COc1cc2c3nnc(-c4ccc(F)cc4)c-3cn(Cc3ccccc3F)c2cc1OC,·,152*,·,58*,·,·,83*,172*
Cc1cc2oc3cc(NCCC4CCCN4C)ccc3c(=O)c2cc1C (centres undefined),46,31*,-31,28*,8,7,38*,30*
COC(=O)C[C@H]1C[C@@H]2c3cc(NC(=O)Nc4ccc(OC)cc4)ccc3O[C@@H]2[C@H](CO)O1,·,·,2,·,·,·,·,·
COc1ccccc1Nc1cc2cc(Br)ccc2c(=O)[nH]1,-2,31*,-26,39*,-1,9,34*,22
O=S(=O)(N[C@H]1CC[C@H](CCn2cc(-c3cccc(F)c3)nn2)O[C@H]1CO)c1ccc(F)cc1,·,·,7,·,·,·,·,·
CC(=O)Nc1ccc(NC(=O)CSc2nnc(NC(=O)c3ccccc3F)s2)cc1,·,-1,-5,-3,·,·,·,·
CN(Cc1ccco1)C(=O)C1CCC(=O)N(CCc2cccc(F)c2)C1 (centres undefined),-2,6,5,-2,18,-6,·,·
CCCC(=O)Nc1ccc2c(c1)OC[C@@H](C)N(CCc1ccccc1)C[C@H](C)[C@H](OC)CN(C)C2=O,·,·,-3,·,·,·,·,·
CCCNC(=O)C[C@@H]1C[C@H]2c3cc(NC(=O)c4cccnc4)ccc3O[C@H]2[C@@H](CO)O1,·,·,-4,·,·,·,·,·
COc1ccc(-c2cc(-c3ccc(OC)c(OC)c3)n[nH]2)c(O)c1,-13,31*,·,38*,2,2,34*,37*
C[C@@H]1CN([C@@H](C)CO)C(=O)c2cccc(NC(=O)NC3CCCCC3)c2O[C@@H]1CN(C)Cc1ccc2c(c1)OCO2,·,·,-6,·,·,·,·,·
Oc1nc(Nc2cccc(Cl)c2)sc1/C=C1\C=Nc2ccccc21,76,25*,·,19,-1,-1,·,21
SMILES,Mot1-301 SUMO,ARFGAP1 inh,C2C12 statin,ASAP1 inh,APOBEC3G inh,A3A deaminase,ASAP1 inh confirm,ARFGAP1 confirm
COCC(=O)N(C)C[C@@H]1Oc2cc(C3=CCCC3)ccc2S(=O)(=O)N([C@@H](C)CO)C[C@@H]1C,·,·,-4,·,·,·,·,·
CCN(CC)CCOC(=O)c1ccc(N/C=C(/C#N)c2nc(-c3ccc(OC)c(OC)c3)cs2)cc1,-33,115*,·,71*,-5,2,184*,196*
CC(Nc1nc(-c2ccncc2)nc2ccccc12)c1ccccc1 (centres undefined),18,1,-23,2,-6,-1,·,·
Cn1c(N/N=C/c2cc3ccccc3nc2Cl)nc2ccccc21,44,1,·,6,-3,5,·,·
C[C@@H]1CCCCO[C@H](CN(C)C(=O)Nc2ccc(F)cc2)[C@H](C)CN([C@@H](C)CO)C(=O)c2cc(NC(=O)Nc3ccc4c(c3)OCO4)ccc2O1,·,·,30,·,·,·,·,·
C[C@H]1CN([C@@H](C)CO)C(=O)Cc2cc(NC(=O)C3CC3)ccc2O[C@@H]1CN(C)Cc1ccc(Cl)c(Cl)c1,·,·,12,·,·,·,·,·
O=[N+]([O-])c1ccc(C=NNC(=S)NN=Cc2ccc([N+](=O)[O-])cc2)cc1,·,25*,-12,74*,·,·,164*,182*
COc1ccc(S(=O)(=O)N(C)C[C@@H]2Oc3c(NS(=O)(=O)c4ccc(Cl)cc4)cccc3C(=O)N([C@H](C)CO)C[C@H]2C)cc1,·,·,-1,·,·,·,·,·
O=C(NC1(O)C(=O)c2ccccc2C1=O)c1ccccc1,-18,37*,·,53*,2,4,21,3
C/C=C/c1cnc2c(c1)C(=O)N([C@H](C)CO)C[C@H](C)[C@@H](CN(C)C(=O)Nc1ccc(OC)cc1)O2,·,·,-5,·,·,·,·,·
Cc1ccc2nc(SCC(=O)N3CCCCCC3)nc(=O)n2c1,5,62*,4,44*,-9,-4,44*,77*
CO[C@@H]1CN(C)C(=O)c2cc(NS(C)(=O)=O)ccc2OC[C@H](C)N(C(=O)C2CCC2)C[C@@H]1C,·,·,3,·,·,·,·,·
O=C(/C=C/NNC(=O)c1ccccc1)c1ccccc1,-15,-3,-7,0,11,0,·,·
Cc1cc(C)c2nc(N3C(=O)C(O)=C(C(=O)c4ccco4)C3c3cccc(O)c3)sc2c1 (centres undefined),-8,25*,8,26*,-4,-2,39*,39*
COC(=O)Cn1cc(/C=N/NC(=O)COc2cccc3cccnc23)c2ccccc21,-14,29*,·,36*,-5,2,34*,31*
Clc1ccc2c(N/N=C/c3ccc(Br)cc3)ccnc2c1,264,69*,2,50*,·,·,65*,96*
Cc1ccc2nc(SCC(=O)N3CCCCC3)nc(=O)n2c1,0,48*,9,29*,29,2,33*,57*
CC1=[N+](C)c2ccc3ccccc3c2C1(C)C,-25,31*,·,26*,14,6,22,18
